Values after ≈ are worked out from the molar mass of the structure shown. Each block holds one molecule with its values, some of them ahead of it. Active and inactive are the calls of the source. The calls are words filed in the database; no cut-off is given here.
Experiments:
[1] = target: T1, Prostaglandin E2 receptor EP1 subtype (Homo sapiens, UniProt P34995); assay: Displacement of [3H]PGE2 from human prostanoid EP1 receptor expressed in CHO-K1 cells after 30 mins by topcount liquid scintillation counting; type: cell-based
T1 sequence (P34995 whole entry): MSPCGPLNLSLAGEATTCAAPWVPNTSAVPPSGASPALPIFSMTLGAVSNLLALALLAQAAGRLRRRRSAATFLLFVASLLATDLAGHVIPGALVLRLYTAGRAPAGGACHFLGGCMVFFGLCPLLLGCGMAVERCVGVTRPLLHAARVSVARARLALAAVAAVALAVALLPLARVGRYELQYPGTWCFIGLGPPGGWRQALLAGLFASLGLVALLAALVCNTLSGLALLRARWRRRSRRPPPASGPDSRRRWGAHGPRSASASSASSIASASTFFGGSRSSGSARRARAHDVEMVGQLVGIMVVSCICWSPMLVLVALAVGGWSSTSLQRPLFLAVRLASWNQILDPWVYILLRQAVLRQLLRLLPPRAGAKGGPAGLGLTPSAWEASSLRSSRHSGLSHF
Method in brief: (§1)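 Radioligand binding at the EP1 receptor. Either [3H]-GW875240X or [3H]-PGE2 is the displaced ligand. Values are pIC50, means of at least three experiments.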

[2] = target: T1, Prostaglandin E2 receptor EP1 subtype; assay: Displacement of [3H]GW875240X from human prostanoid EP1 receptor expressed in CHO-K1 cells after 45 mins by topcount liquid scintillation counting; type: cell-based; method in brief: as §1
Rattus norvegicus [3] = assay: Analgesic activity in rat assessed as reversal of complete Freund's adjuvant-induced inflammatory pain at 5 mg/kg, po after 3 hrs post dose; type: functional, organism-based; design: dose 5 mg/kg
Method in brief: (§2)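 Rat CFA inflammatory pain model. Oral dosing in 1% methylcellulose. Hypersensitivity reversal is read by weight bearing, at 1 h post-dose. The 5 mg/kg study was also read at 3 h. Dose-response groups were 3, 10 and 30 mg/kg, or 1, 3 and 10 mg/kg, with ED50 derived. Celecoxib at 10 mg/kg po served as the standard.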

[4] = Oral bioavailability in rat at 3 mg/kg; type: ADME, organism-based; details: in vivo
Method in brief: (§3)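 Rat oral pharmacokinetics at 3 mg/kg in 1% (w/v) aqueous methylcellulose. Bioavailability and half-life are derived.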

[5] = Drug level in blood of rat complete Freund's adjuvant-induced inflammatory pain model at 10 mg/kg, po after 1 hr; type: ADME, organism-based; design: dose 10 mg/kg, route oral; details: read-out: Drug uptake
Method in brief: (§4)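 Blood and brain samples are taken from CFA rats after oral dosing in 1% methylcellulose. Sampling is at 1 h post-dose, and at 3 h in the 5 mg/kg study. Concentrations are in µM or nM, n = 7 or n = 6 for blood and n = 3 for brain. The brain:blood ratio is calculated from the same rats.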

[6] = Solubility of the compound in simulated gastric fluid after 1 hr; type: physicochemical
Method in brief: (§5)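 Solubility is measured after 1 h in water, SGF, FaSSIF and FeSSIF, in µg/mL.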

P-gp [7] = assay: Efflux ratio of the compound in MDCK cells expressing p-gp; type: ADME, cell-based, Canis lupus familiaris; details: dog, MDCK-MDR1
Method in brief: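 MDCK cell monolayers were used to measure permeability. The efflux ratio is reported alongside exact permeability (Pexact, nm/sec) and was used to judge whether the compound is a Pgp substrate.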

[8] = Ratio of drug level in brain to blood in rat complete Freund's adjuvant-induced inflammatory pain model at 30 mg/kg, po after 1 hr; type: ADME, organism-based; design: dose 30 mg/kg, route oral; details: read-out: BBR; method in brief: as §4
[9] = Volume of distribution at steady state in rat at 1 mg/kg, iv; type: ADME, organism-based; design: dose 1 mg/kg, route intravenous; details: in vivo, read-out: Vdss
[10] = Blood clearance in rat at 1 mg/kg, iv; type: ADME, organism-based; design: dose 1 mg/kg, route intravenous
[11] = Solubility of the compound in fed state simulated intestinal fluid after 1 hr; type: physicochemical; method in brief: as §5
[12] = Half life in rat at 3 mg/kg, po; type: ADME, organism-based; design: dose 3 mg/kg, route oral; details: in vivo; method in brief: as §3
Rattus norvegicus [13] = assay: Analgesic activity in rat assessed as reversal of complete Freund's adjuvant-induced inflammatory pain at 30 mg/kg, po after 1 hr post dose relative to 10 mg/kg of celecoxib; type: functional, organism-based; method in brief: as §2
[14] = Half life in rat at 1 mg/kg, iv; type: ADME, organism-based; design: dose 1 mg/kg, route intravenous; details: in vivo
Rattus norvegicus [15] = assay: Analgesic activity in rat assessed as reversal of complete Freund's adjuvant-induced inflammatory pain at 5 mg/kg, po after 1 hr post dose; type: functional, organism-based; design: dose 5 mg/kg; method in brief: as §2
[16] = Drug level in blood of rat complete Freund's adjuvant-induced inflammatory pain model at 3 mg/kg, po after 1 hr; type: ADME, organism-based; design: dose 3 mg/kg, route oral; details: read-out: Drug uptake; method in brief: as §4
[17] = Ratio of drug level in brain to blood in rat complete Freund's adjuvant-induced inflammatory pain model at 5 mg/kg, po after 3 hrs; type: ADME, organism-based; design: dose 5 mg/kg, route oral; details: read-out: BBR; method in brief: as §4
P-gp [18] = assay: Permeability across MDCK cells expressing p-gp; type: ADME, cell-based, Canis lupus familiaris; details: dog, MDCK-MDR1; read-out: permeability
Method in brief: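 MDCK cells. Passive permeability is reported as Pexact (nm/sec), and efflux ratio is used to assess Pgp substrate status.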

[19] = Solubility of the compound in fasted state simulated intestinal fluid after 1 hr; type: physicochemical; method in brief: as §5
Liver microsomes = assay: Intrinsic clearance in human liver microsomes; type: ADME, Microsome
[20] = Drug level in brain of rat complete Freund's adjuvant-induced inflammatory pain model at 30 mg/kg, po after 1 hr; type: ADME, organism-based; design: dose 30 mg/kg, route oral; details: read-out: Drug uptake; method in brief: as §4
[21] = Lipophilicity, log D of compound at pH 7.4 by shake flask method; type: physicochemical; details: buffer
Method in brief: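 Log D is determined by the shake flask method at pH 7.4.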

Rattus norvegicus [22] = assay: Analgesic activity in po dosed rat assessed as reversal of complete Freund's adjuvant-induced inflammatory pain after 1 hr post dose; type: functional; method in brief: as §2
[23] = Drug level in blood of rat complete Freund's adjuvant-induced inflammatory pain model at 30 mg/kg, po after 1 hr; type: ADME, organism-based; design: dose 30 mg/kg, route oral; details: read-out: Drug uptake; method in brief: as §4
[24] = Solubility of the compound in water after 1 hr; type: physicochemical; method in brief: as §5
Brain = assay: Fraction unbound in brain of po dosed rat complete Freund's adjuvant-induced inflammatory pain model; type: ADME, organism-based; details: in vivo
[25] = Drug level in brain of rat complete Freund's adjuvant-induced inflammatory pain model at 10 mg/kg, po after 1 hr; type: ADME, organism-based; design: dose 10 mg/kg, route oral; details: read-out: Drug uptake; method in brief: as §4
Rattus norvegicus [26] = assay: Analgesic activity in rat chronic joint pain model at 30 mg/kg, po bid; type: functional, organism-based; design: dose 30 mg/kg
Method in brief: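 Rat joint pain model of chronic inflammatory pain. Oral dosing b.i.d. at 1, 3, 10 and 30 mg/kg, or at 0.3, 1, 3 and 10 mg/kg. Reversal of hypersensitivity is scored, with statistical significance testing, and ED50 is calculated.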

Blood = assay: Fraction unbound in blood of po dosed rat complete Freund's adjuvant-induced inflammatory pain model; type: ADME, organism-based; details: in vivo
[27] = Ratio of drug level in brain to blood in rat complete Freund's adjuvant-induced inflammatory pain model at 10 mg/kg, po after 1 hr; type: ADME, organism-based; design: dose 10 mg/kg, route oral; details: read-out: BBR; method in brief: as §4
Rattus norvegicus [28] = assay: Analgesic activity in rat assessed as reversal of complete Freund's adjuvant-induced inflammatory pain at 10 mg/kg, po after 1 hr post dose; type: functional; method in brief: as §2

Structure (SMILES): Cc1cc(C(=O)O)nn1Cc1cc(Cl)cn2cc(C(C)C)cc12
IC50 [1]: 126 nM

Structure (SMILES): Cc1cc(C(=O)O)nn1Cc1cc(Cl)cn2nc(C(C)C)cc12
IC50 [2]: > 1000 nM

Structure (SMILES): Cc1cc(C(=O)NC[C@H]2CCCO2)nn1Cc1cc(Cl)cc2cc(-c3ccccc3)oc12
IC50 [2]: 6.31 nM

Structure (SMILES): Cc1cc(NC(=O)C2CCN(CC(F)(F)F)CC2)nn1Cc1cc(Cl)cc2cc(-c3ccccc3)oc12
IC50 [2]: 25.1 nM

Structure (SMILES): Cc1cc(C(=O)O)nn1Cc1cc(Cl)cc2cc(-c3ccccc3)oc12
IC50 [2]: 2 nM

Structure (SMILES): Cc1cc(C(=O)NN2CCCCC2)nn1Cc1cc(Cl)cc2cc(C(C)C)oc12
IC50 [1]: 100 nM

Structure (SMILES): Cc1cc(C(=O)NCC(O)C(F)(F)F)nn1Cc1cc(Cl)cc2cc(-c3ccccc3)oc12 (configuration not stated)
IC50 [2]: 25.1 nM

Structure (SMILES): Cc1cc(C(=O)O)nn1Cc1cc(Cl)cc2nc(C(C)C)cn12
IC50 [1]: > 1000 nM

More lines, main results first:

IC50 [1]: 63.1 nM
Structure (SMILES): CNCc1ccc(NC(=O)c2cc(C)n(Cc3cc(Cl)cc4cc(C(C)C)oc34)n2)cc1

IC50 [2]: 5.01 nM
Structure (SMILES): Cc1cc(C(=O)NC2CC2)nn1Cc1cc(Cl)cc2cc(-c3ccccc3)oc12

bioavailability [4]: 19%
concentration at 1 h [5]: 5.61 µM
solubility at 1 h [6]: 1 µg/mL (≈ 2.4 µM)
efflux ratio (P-gp [7]): 0.9
Kp at 1 h [8]: 1.05
Vd [9]: 3 L/kg
clearance [10]: 85 mL/min/kg
solubility at 1 h [11]: 71 µg/mL (≈ 170 µM)
half-life [12]: 102 min
half-life [14]: 30 min
concentration at 1 h [16]: 1940 nM
Kp at 3 h [17]: 1.15
IC50 [1]: 50.1 nM
Papp (P-gp [18]): 67.1 ×10⁻⁶ cm/s
solubility at 1 h [19]: 5 µg/mL (≈ 12 µM)
CL (Liver microsomes): 1.1 mL/min/g
concentration at 1 h [20]: 11.3 µM
logD [21]: 2.6
concentration at 1 h [23]: 10.2 µM
Structure (SMILES): Cc1cc(C(=O)NN2CCOCC2)nn1Cc1cc(Cl)cc2cc(C(C)C)oc12
Activity (Rattus norvegicus [3]): inactive
Activity (Rattus norvegicus [13]): Active
Activity (Rattus norvegicus [15]): Active
ED50 (Rattus norvegicus [22]): 14.7 mg/kg

IC50 [1]: 794 nM
Structure (SMILES): Cc1cc(C(=O)NC2CCNCC2)nn1Cc1cc(Cl)cc2cc(C(C)C)oc12

IC50 [1]: 63.1 nM
Structure (SMILES): Cc1cc(C(=O)NC2CCOCC2)nn1Cc1cc(Cl)cc2cc(C(C)C)oc12

IC50 [2]: 10 nM
solubility at 1 h [24]: 171 µg/mL (≈ 379 µM)
concentration at 1 h [5]: 2.34 µM
solubility at 1 h [6]: 227 µg/mL (≈ 503 µM)
Fu (Brain): 0.17%
Vd [9]: 3.5 L/kg
clearance [10]: 22 mL/min/kg
half-life [14]: 126 min
concentration at 1 h [25]: 3.97 µM
solubility at 1 h [19]: 382 µg/mL (≈ 847 µM)
Fu (Blood): 0.662%
CL (Liver microsomes): 1.1 mL/min/g
Kp at 1 h [27]: 1.7
logD [21]: 3
Structure (SMILES): Cc1cc(C(=O)NN2CCOCC2)nn1Cc1cc(Cl)cc2cc(-c3ccccc3)oc12
Activity (Rattus norvegicus [26]): Active
Activity (Rattus norvegicus [28]): 49%

IC50 [2]: 7.94 nM
Structure (SMILES): Cc1cc(C(=O)N[C@H]2CC[C@H](O)CC2)nn1Cc1cc(Cl)cc2cc(-c3ccccc3)oc12
